According to ChEMBL document CHEMBL1127064, “A novel series of N-(1-aminoalkylidene)carboximidamides as potential hypoglycemic agents” (1993):
Active and inactive are the calls of the source. No cut-off for these calls is given here.

Key:
Rattus norvegicus [1] = assay: Mean maximum percent lowering of glucose at a single dose of 10 mg/kg, subcutaneously using rat oral glucose tolerance test.; assay type: functional; details: route subcutaneous
Procedure, shortened: (§1)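 Rats given a single 10 mg/kg sc dose, calculated as free base. Blood glucose is compared with controls at each time point by unpaired Student's t-test; a significant lowering at any point (95% confidence) counts as active. Each rat's maximum percent lowering from the matched control mean is averaged to give the mean maximum percent lowering.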

Rattus norvegicus [2] = species: Rattus norvegicus; assay: Effective dose to produce a 30% maximum decrease of glucose from control; assay type: functional
Procedure, shortened: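 Rats, subcutaneous dosing at 10, 5 and 2.5 mg/kg, calculated as free base. For each rat, the maximum percent lowering of blood glucose from the control group mean at the matched time point is taken. The dose giving a 30% decrease, with its 95% CI, comes from regression of mean maximum percent decrease versus log dose (mg/kg).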

Rattus norvegicus [3] = assay: Mean maximum percent lowering of glucose was determined at a single dose of 10 mg/kg, subcutaneously using rat oral glucose tolerance test; IA = inactive; assay type: functional, organism-based; set-up: dose 10 mg/kg; procedure, shortened: as §1

| SMILES | Lowering (Rattus norvegicus [1]) [%] | ED30 (Rattus norvegicus [2]) [mg/kg] | IA (Rattus norvegicus [3]) |
| --- | --- | --- | --- |
| C/C(=N\C(=N\c1ccccc1)N1CCOCC1)N1CCOCC1 | 24 |  |  |
| C/N=C(C)\N=C(\Nc1ccccc1)N1CCOCC1 | 45 | 2.6 |  |
| C/C(=N\C(=N\c1ccccc1)N1CCOCC1)N1CCN(C)CC1 |  |  | inactive |
| C/N=C(\N=C(\Nc1ccc(F)cc1)N1CCOCC1)C(C)C | 42 |  |  |
| CN(C)/C(Cc1ccccc1)=N/C(=N/c1ccccc1)N1CCOCC1 | 27 |  |  |
| CN(C)/C=N/C(=N/c1ccccc1)N1CCOCC1 | 22 |  |  |
| CC(=N)/N=C(/Nc1ccccc1)N1CCOCC1 | 21 |  |  |
| CN(C)/C(=N/C(=N/c1ccccc1)N1CCOCC1)C(C)(C)C | 40 | 9.6 |  |
| CCCCCC/C(=N\C(=N\c1ccccc1)N1CCOCC1)N(C)C | 31 |  |  |
| C/N=C(\N=C(\Nc1ccccc1)N1CCCC1)C(C)C | 43 |  |  |
| CC(C)/N=C(\N=C(\Nc1ccccc1)N1CCOCC1)C(C)C | 23 |  |  |
| CN/C(=N/C(=N/c1ccccc1OC)N1CCOCC1)C(C)C | 21 |  |  |
| C/C(=N\C(=N\c1ccccc1)N1CCOCC1)N(C)C | 38 | 6.7 |  |
| C/C(=N\C(=N\c1ccccc1)N1CCOCC1)N(C)c1ccccc1 | 20 |  |  |
| CCC/N=C(\N=C(\Nc1ccccc1)N1CCOCC1)C(C)C | 31 |  |  |
| CCC(=N/C)/N=C(/Nc1ccccc1)N1CCOCC1 | 42 |  |  |
| CC/N=C(C)\N=C(\Nc1ccccc1)N1CCOCC1 | 48 | 4.6 |  |
| CC(=N/c1ccccc1)/N=C(/Nc1ccccc1)N1CCOCC1 | 26 |  |  |
| CC(=N/CCO)/N=C(/Nc1ccccc1)N1CCOCC1 | 15 |  |  |

| SMILES | Lowering (Rattus norvegicus [1]) [%] | ED30 (Rattus norvegicus [2]) [mg/kg] | IA (Rattus norvegicus [3]) |
| --- | --- | --- | --- |
| C/C(=N\C(=N\c1ccccc1)N1CCOCC1)N1CCCCC1 | 46 | 5.3 |  |
| CC(=O)N/C(C)=N/C(=N/c1ccccc1)N1CCOCC1 | 22 |  |  |
| CN1CCC/C1=N\C(=N\c1ccccc1)N1CCOCC1 [LINOGLIRIDE] | 34 | 6.1 |  |
| CC(=N/C(C)C)/N=C(/Nc1ccccc1)N1CCOCC1 | 42 | 3.9 |  |
| C/N=C(\N=C(\Nc1ccccc1)N1CCOCC1)C(C)C | 52 | 1.5 |  |
| CC(=N/C(C)(C)C)/N=C(/Nc1ccccc1)N1CCOCC1 | 45 | 4.2 |  |
| CC/N=C(\N=C(\Nc1ccccc1)N1CCOCC1)C(C)C | 26 |  |  |
| CCOC(=O)C/N=C(C)\N=C(\Nc1ccccc1)N1CCOCC1 |  |  | inactive |
| CC(=N/S(C)(=O)=O)/N=C(/Nc1ccccc1)N1CCOCC1 |  |  | inactive |
| CCCCN(C)/C(C)=N/C(=N/c1ccccc1)N1CCOCC1 | 33 | 7.6 |  |
| CC(C)C(=N)/N=C(/Nc1ccccc1)N1CCOCC1 | 34 |  |  |
| CN(C)/C(CC(C)(C)C)=N/C(=N/c1ccccc1)N1CCOCC1 | 37 | 5.9 |  |
| CN(C)/C(=N/C(=N/c1ccccc1)N1CCOCC1)c1ccccc1 | 25 |  |  |
| CC/C(=N\C(=N\c1ccccc1)N1CCOCC1)N(C)C | 43 | 5.3 |  |
| C/C(=N\C(=N\c1ccccc1)N1CCOCC1)N(Cc1ccccc1)c1ccccc1 | 17 |  |  |
| CN(C)/C(=N/C(=N/c1ccccc1)N1CCOCC1)C1CCCCC1 | 27 |  |  |
| CC(C)/C(=N\C(=N\c1ccccc1)N1CCOCC1)N(C)C | 43 | 4.3 |  |
| CCC/N=C(C)\N=C(\Nc1ccccc1)N1CCOCC1 | 56 | 0.97 |  |
| CC(=N/Cc1ccccc1)/N=C(/Nc1ccccc1)N1CCOCC1 | 50 | 4.3 |  |
